Measurements published in ChEMBL document CHEMBL4138290, “Highly Oxidized Guaianolide Sesquiterpenoids with Potential Anti-inflammatory Activity from Chrysanthemum indicum” (J Nat Prod, 2018).
Active and inactive are the calls of the source. The calls are words filed in the database; no cut-off is given here.

How the values were obtained:
RAW264.7 [1] = experiment: Antiinflammatory activity in mouse RAW264.7 cells assessed as inhibition of LPS-induced NO production after 18 hrs by Griess assay; format: functional, cell-based; conditions: RAW264.7, 18 h
Outline: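 RAW264.7 murine macrophages (DMEM, 10% FBS, pen-strep, 37 °C, 5% CO2) seeded 6 × 10^4 cells/well for 18 h. Compound added with 1 μg/mL LPS for 18 h. Supernatant nitrite read with Griess reagent (10 min, OD 540 nm). Inhibition relative to DMSO-only control. L-NMMA as positive control. IC50 is mean ± SD of three independent experiments.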

RAW264.7 [2] = experiment: Downregulation of iNOS in LPS-induced mouse RAW264.7 cells at 2.5 uM by Western blot analysis; format: functional, cell-based
Outline: (§1)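 Western blot in RAW264.7 cells treated with compound under LPS (1 μg/mL) stimulation. Cells lysed in 1% RIPA and protein quantified by BCA. SDS-PAGE, PVDF transfer, 5% skim milk block for 2 h at 25 °C, primary antibody 12 h at 4 °C, then secondary at room temperature.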

RAW264.7 [3] = experiment: Downregulation of COX-2 in LPS-induced mouse RAW264.7 cells at 2.5 uM by Western blot analysis; format: functional, cell-based; outline: as §1
RAW264.7 [4] = experiment: Inhibition of JNK phosphorylation in LPS-induced mouse RAW264.7 cells at 1.25 to 5 uM incubated with compound for 1 hr followed by LPS stimulation measured after 4 hrs by Western blot analysis; format: cell-based
Outline: (§2)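 Western blot of MAPK phosphorylation in RAW264.7 cells. Cells pretreated with or without compound (1.25, 2.5, 5.0 μM) for 1 h, then LPS (0.1 μg/mL) for 4 h. Lysed in 1% RIPA, BCA protein assay, SDS-PAGE, PVDF, milk block 2 h at 25 °C, primary antibody 12 h at 4 °C, then secondary at room temperature.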

RAW264.7 [5] = experiment: Inhibition of NF-kappaB in LPS-induced mouse RAW264.7 cells assessed as decrease in STAT3 phosphorylation at 1.25 to 5 uM by Western blot analysis; format: cell-based; outline: as §1
RAW264.7 [6] = experiment: Downregulation of total NF-kappaB level in LPS-induced mouse RAW264.7 cells at 1.25 to 5 uM by Western blot analysis; format: functional, cell-based; outline: as §1
[7] = biological target: MAP kinase p38 (Mus musculus) (UniProt P47811+O08911+Q9WUI1+Q9Z1B7); experiment: Inhibition of p38 phosphorylation in LPS-induced mouse RAW264.7 cells at 1.25 to 5 uM incubated with compound for 1 hr followed by LPS stimulation measured after 4 hrs by Western blot analysis; format: cell-based; outline: as §2
RAW264.7 [8] = experiment: Cytotoxicity against LPS-induced mouse RAW264.7 cells assessed as reduction in cell viability at 6.25 uM after 18 hrs by MTT assay; format: cell-based; conditions: raw264.7, 18 h
Outline: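 RAW264.7 cells were seeded at 5 × 10^3/well for 18 h, then exposed to compound at various concentrations with or without LPS (1.0 μg/mL) for 18 h. MTT (5 mg/mL, 20 μL) added for 4 h. Formazan dissolved in DMSO and read at 570 nm. Viability is relative to the DMSO-only control, set as 100%.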

[9] = biological target: Transcription factor p65 (Mus musculus) (UniProt Q04207); experiment: Inhibition of LPS-induced NF-kB p65 nuclear translocation in mouse RAW264.7 cells at 1.25 to 5 uM by Western blot analysis; format: cell-based; outline: as §1
Chain of Transcription factor p65 (Mus musculus) (Q04207 whole entry): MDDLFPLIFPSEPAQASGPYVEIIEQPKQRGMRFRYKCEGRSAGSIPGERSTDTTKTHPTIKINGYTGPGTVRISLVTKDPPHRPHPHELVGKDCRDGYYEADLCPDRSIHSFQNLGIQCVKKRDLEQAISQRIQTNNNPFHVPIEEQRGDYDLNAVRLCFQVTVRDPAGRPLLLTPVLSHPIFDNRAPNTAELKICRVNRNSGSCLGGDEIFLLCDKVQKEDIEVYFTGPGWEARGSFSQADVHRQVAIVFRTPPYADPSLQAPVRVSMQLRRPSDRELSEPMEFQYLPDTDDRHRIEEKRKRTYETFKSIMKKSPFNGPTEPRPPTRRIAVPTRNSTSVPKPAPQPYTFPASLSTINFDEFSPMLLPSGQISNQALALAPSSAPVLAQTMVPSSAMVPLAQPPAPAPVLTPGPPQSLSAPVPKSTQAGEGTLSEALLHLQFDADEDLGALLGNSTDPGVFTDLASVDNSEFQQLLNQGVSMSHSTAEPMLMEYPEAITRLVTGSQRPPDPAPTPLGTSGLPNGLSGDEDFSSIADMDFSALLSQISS

RAW264.7 [10] = experiment: Inhibition of ERK phosphorylation in LPS-induced mouse RAW264.7 cells at 1.25 to 5 uM incubated with compound for 1 hr followed by LPS stimulation measured after 4 hrs by Western blot analysis; format: cell-based; outline: as §2

Row | Structure (SMILES) | IC50 (RAW264.7 [1]) [µM] | further results
1 | C=C1C(=O)O[C@H]2[C@H]1C[C@@H](OC(=O)/C(C)=C\C)[C@@](C)(O)[C@]13O[C@H]1[C@@H](O)[C@@](C)(O)[C@H]23 | 7.1 | –
2 | C=C(C)C(=O)O[C@@H]1C[C@H]2C(=C)C(=O)O[C@@H]2[C@H]2[C@](C)(O)[C@@H](Cl)[C@@H]3O[C@@]32[C@]1(C)O | 9.7 | –
3 | C=C1C(=O)O[C@H]2[C@H]1CC[C@@](C)(O)[C@]13O[C@H]1[C@@H](O)[C@](C)(O)[C@H]23 | 21.5 | –
4 | C=C1C(=O)O[C@H]2[C@@H]1[C@@H](OC(=O)/C(C)=C/C)C[C@@](C)(O)[C@@]13C=C[C@@](C)(OO1)[C@H]23 | 3.4 | –
5 | C=C1C(=O)O[C@H]2[C@H]1CC[C@@](C)(O)[C@]13C=C[C@](C)([C@@H]21)[C@]1(C3)C(=O)O[C@H]2[C@H]1CC[C@@](C)(O)[C@]13O[C@H]1[C@@H](O)[C@](C)(O)[C@H]23 | > 50 | –
6 | C=C1C(=O)O[C@H]2[C@@H]1[C@@H](OC(=O)C=C(C)C)C[C@@](C)(O)[C@@]13C=C[C@@](C)(OO1)[C@H]23 | 7.2 | –
7 | C=C1C(=O)O[C@H]2[C@H]1CC[C@@](C)(O)[C@]13C=C[C@](C)([C@@H]21)[C@]1(C3)C(=O)O[C@H]2[C@H]1CC[C@@](C)(O)[C@]13O[C@H]1[C@@H](O)[C@@](C)(O)[C@H]23 | > 50 | –
8 | CNC(=N)NCCC[C@H](N)C(=O)O [TILARGININE] | 25.8 | –

Second part, led by results:

Row | IC50 (RAW264.7 [1]) [µM] | Structure (SMILES) | further results
9 | 1.4 | C=C1C(=O)O[C@H]2[C@H]1C[C@@H](OC(=O)/C(C)=C\C)[C@@](C)(O)[C@@]13O[C@@H]1[C@@H]1O[C@]1(C)[C@H]23 | Activity (RAW264.7 [2]): Active; Activity (RAW264.7 [3]): Active; inhibition (RAW264.7 [4]): Active; inhibition (RAW264.7 [5]): Active; Activity (RAW264.7 [6]): Active; inhibition [7]: Active; Activity (RAW264.7 [8]): Non-Toxic; inhibition [9]: Active; inhibition (RAW264.7 [10]): Active
10 | 3.9 | C=C1C(=O)O[C@H]2[C@H]1C[C@@H](OC(=O)/C(C)=C/C)[C@@](C)(O)[C@@]13O[C@@H]1[C@@H]1O[C@]1(C)[C@H]23 | –
11 | 6.3 | C=C1C(=O)O[C@H]2[C@H]1C[C@@H](OC(=O)/C(C)=C/C)[C@@](C)(O)[C@]13O[C@H]1[C@H]1O[C@@]1(C)[C@H]23 | –
12 | 4 | C=C1C(=O)O[C@H]2[C@H]1C[C@@H](OC(=O)/C(C)=C\C)[C@@](C)(O)[C@]13O[C@H]1[C@H]1O[C@@]1(C)[C@H]23 | –
13 | 4.8 | C=C1C(=O)O[C@H]2[C@H]1C[C@@H](OC(=O)C=C(C)C)[C@@](C)(O)[C@@]13O[C@@H]1[C@@H]1O[C@]1(C)[C@H]23 | –
